These results are taken from ChEMBL document CHEMBL1133005, “Improving the oral bioavailability of the iron chelator HBED by breaking the symmetry of the intramolecular H-bond network” (J Med Chem, 2000).

Assay type in all cases: physicochemical
Series [1] can be described thus: Evaluated for ionization constant (pKa3) by titrations performed using the method of Yasuda and Shedlovsky. As to conditions: read-out: pKa3. The procedure, abridged: (§1)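 Aqueous constants were extrapolated by the Yasuda–Shedlovsky method from pH-metric titrations run at several MeOH or EtOH cosolvent levels. Electrode calibrated with pH 7.00 phosphate buffer and standardized after a blank titration. Values are expressed on the pcH (-log[H+]) concentration scale.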

Series [2] in a line: Evaluated for ionization constant (pKa3) by titrations performed in presence of a MeOH and at a dielectric constant of 56. As to conditions: MeOH cosolvent; read-out: pKa3. In short, it runs like this: (§2)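 pH-metric titration in mixed water/cosolvent media (MeOH or EtOH, depending on the ligand) at several cosolvent proportions, each proportion setting the dielectric constant. Electrode calibrated with pH 7.00 phosphate buffer and standardized after a blank titration by a nonlinear semiempirical fit. Readings were converted to pcH to give concentration-scale constants.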

Series [3] can be described thus: Partition coefficient (logP) (cyclohexane). In short, it runs like this: (§3)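 Free-ligand partition coefficients are measured by the pH-metric technique. This uses two linked titrations: a normal aqueous titration, then a two-phase titration in the presence of the partition solvent.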
Series [4] is described as follows: Evaluated for ionization constant (pKa2) by titrations performed in presence of a MeOH and at a dielectric constant of 56. As to conditions: MeOH cosolvent, dielectric constant 56; read-out: pKa2. The procedure, abridged: as §2
Series [5] in a line: Evaluated for ionization constant (pKa2) by titrations performed in presence of a MeOH and at a dielectric constant of 62. As to conditions: MeOH cosolvent, dielectric constant 62; read-out: pKa2. The procedure, abridged:
as §2

Series [6] is described as follows: Evaluated for ionization constant (pKa2) by titrations performed in presence of a MeOH and at a dielectric constant of 49. As to conditions: MeOH cosolvent, dielectric constant 49; read-out: pKa2. In short, it runs like this: as §2
Series [7] can be described thus: Evaluated for ionization constant (pKa4) by titrations performed in presence of a MeOH and at a dielectric constant of 49. As to conditions: MeOH cosolvent; read-out: pKa4. The procedure, abridged:
as §2

A short description of series [8]: Evaluated for ionization constant (pKa2) by titrations performed using method of Yasuda and Shedlovsky. As to conditions: read-out: pKa2. The procedure, abridged:
as §1

The nature of series [9]: Evaluated for ionization constant (pKa1) by titrations performed in presence of a MeOH and at a dielectric constant of 56. As to conditions: MeOH cosolvent, dielectric constant 56; read-out: pKa1. In short, it runs like this: as §2
Series [10] is described as follows: Evaluated for ionization constant (pKa3) by titrations performed in presence of a MeOH and at a dielectric constant of 62. As to conditions: MeOH cosolvent; read-out: pKa3. The procedure, abridged:
as §2

Series [11] is described as follows: Evaluated for ionization constant (pKa1) by titrations performed using method of Yasuda and Shedlovsky. As to conditions: read-out: pKa1. The procedure, abridged:
as §1

A short description of series [12]: Evaluated for ionization constant (pKa3) by titrations performed in presence of a MeOH and at a dielectric constant of 49. As to conditions: MeOH cosolvent; read-out: pKa3. In short, it runs like this:
as §2

Series [13] can be described thus: Evaluated for ionization constant (pKa4) by titrations performed in presence of a MeOH and at a dielectric constant of 62. As to conditions: MeOH cosolvent; read-out: pKa4. In short, it runs like this:
as §2

A short description of series [14]: Evaluated for ionization constant (pKa4) by titrations performed using the method of Yasuda and Shedlovsky. As to conditions: read-out: pKa4. The procedure, abridged:
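Potentiometric pH titration. The electrode is calibrated with pH 7.00 phosphate buffer. A blank titration before each set standardizes the electrode by a nonlinear semiempirical equation, and readings are converted to the concentration scale pcH = −log[H+]. Runs use varying amounts of MeOH or EtOH cosolvent, and aqueous pKa values are extrapolated by the Yasuda–Shedlovsky method. Low pKa values (pH < 2) are determined by spectrophotometric titration.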

Series [15] is described as follows: Partition coefficient (logP). As to conditions: octanol/water. The procedure, abridged:
as §3

Series [16] is described as follows: Evaluated for ionization constant (pKa1) by titrations performed in presence of a MeOH and at a dielectric constant of 62. As to conditions: MeOH cosolvent, dielectric constant 62; read-out: pKa1. The procedure, abridged:
as §2

Series [17] is described as follows: Evaluated for ionization constant (pKa4) by titrations performed in presence of a MeOH and at a dielectric constant of 56. As to conditions: MeOH cosolvent; read-out: pKa4. In short, it runs like this: as §2

Structures are written as SMILES.

As for `COC(=O)CN(CCN(CC(=O)OC)Cc1ccccc1O)Cc1ccccc1O`, the pKa in [1] was found to be 5.7; in [2] it was 5.46; in [4], 11.6; in series [5], 11.3; in [6], 11.9; in [7], 0.69. Besides, the pKa in series [8] came out at 10.9; in series [9] it was 12.9; in series [10] it was 5.58; in [11], 12.2; in series [12], 5.4; in series [13] it was 1.1. In addition, the pKa in series [14] was 1.4; in series [16], 12.6; in series [17], 0.82. Also, the logP (in general, the decadic logarithm of the partition coefficient of the neutral form, usually between octanol and water) in series [3] stood at 2.11; in series [15], 2.86.
